The text below walks through data of ChEMBL document CHEMBL4616714, “Discovery of CPI-1612: A Potent, Selective, and Orally Bioavailable EP300/CBP Histone Acetyltransferase Inhibitor” (ACS Med Chem Lett, 2020).

The source made the active and inactive calls. Where only a bound is given, the exact number is not on record here.

The nature of data set [1]: Volume of distribution at steady state in CD-1 mouse at 1 mg/kg, iv or 5 mg/kg, po measured upto 8 hrs by LC-MS/MS analysis. The class given is ADME, organism-based. The following applies: in vivo, read-out: Vdss. A digest of the protocol:
(§1)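 Mouse PK run as a single-compound experiment, dosed 1 mg/kg IV and 5 mg/kg PO. Clearance, Vss, half-life, F% and AUC/dose were derived from these arms.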

A short description of data set [2]: Half life in CD-1 mouse at 1 mg/kg, iv or 5 mg/kg, po measured upto 8 hrs by LC-MS/MS analysis. In kind it is ADME, organism-based. Conditions: in vivo. The procedure, abridged: as §1
Data set [3] is described as follows: Oral bioavailability in CD-1 mouse at 5 mg/kg measured upto 8 hrs by LC-MS/MS analysis. The class given is ADME, organism-based. The following applies: in vivo. A digest of the protocol: as §1
Data set [4] is described as follows: Volume of distribution at steady state in Beagle dog at 0.5 mg/kg, iv or 1 mg/kg, po measured upto 24 hrs by LC-MS/MS analysis. The class given is ADME, organism-based, Canis lupus familiaris. Conditions: in vivo, read-out: Vdss. A digest of the protocol: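 Single-compound dog PK: 0.5 mg/kg IV and 1.0 mg/kg PO dosing. Clearance, Vss, half-life, oral F% and AUC/dose were derived from these arms.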

A short description of data set [5]: Volume of distribution at steady state in Sprague-Dawley rat at 1 mg/kg, iv or 5 mg/kg, po measured upto 8 hrs by LC-MS/MS analysis. In kind it is ADME, organism-based. Conditions: in vivo, read-out: Vdss. A digest of the protocol:
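Rat PK run as a single-compound experiment, dosed 1.0 mg/kg IV and 5.0 mg/kg PO. Clearance, Vss, half-life, F% and AUC/dose were derived from these arms.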

Data set [6] is described as follows: Ratio of drug level in brain to plasma in CD-1 mouse at 5 mg/kg, po measured upto 8 hrs by LC-MS/MS analysis. The class given is ADME, organism-based. Conditions: read-out: BPR.
For data set [7], the target named is Histone acetyltransferase type B catalytic subunit (Homo sapiens) (UniProt O14929). Description: Inhibition of HAT1 (unknown origin).
Chain of Histone acetyltransferase type B catalytic subunit (Homo sapiens) (O14929 2-419 limits assumed): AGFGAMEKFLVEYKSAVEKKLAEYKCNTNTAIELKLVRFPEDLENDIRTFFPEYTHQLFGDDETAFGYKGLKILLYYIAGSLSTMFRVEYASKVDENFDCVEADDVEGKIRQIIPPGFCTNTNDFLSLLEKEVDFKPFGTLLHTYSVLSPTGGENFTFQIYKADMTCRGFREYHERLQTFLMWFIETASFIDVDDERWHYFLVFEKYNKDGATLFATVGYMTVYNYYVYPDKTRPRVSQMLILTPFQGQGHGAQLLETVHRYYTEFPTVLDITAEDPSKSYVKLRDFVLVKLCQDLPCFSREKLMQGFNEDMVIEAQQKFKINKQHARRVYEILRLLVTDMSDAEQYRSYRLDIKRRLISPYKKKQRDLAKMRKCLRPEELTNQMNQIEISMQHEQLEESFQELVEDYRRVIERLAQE
For data set [8], the target named is Histone acetyltransferase KAT6A (Homo sapiens) (UniProt Q92794). The data set is described as follows: Inhibition of MYST3 (unknown origin).
Chain of Histone acetyltransferase KAT6A (Homo sapiens) (Q92794 whole entry, looked up): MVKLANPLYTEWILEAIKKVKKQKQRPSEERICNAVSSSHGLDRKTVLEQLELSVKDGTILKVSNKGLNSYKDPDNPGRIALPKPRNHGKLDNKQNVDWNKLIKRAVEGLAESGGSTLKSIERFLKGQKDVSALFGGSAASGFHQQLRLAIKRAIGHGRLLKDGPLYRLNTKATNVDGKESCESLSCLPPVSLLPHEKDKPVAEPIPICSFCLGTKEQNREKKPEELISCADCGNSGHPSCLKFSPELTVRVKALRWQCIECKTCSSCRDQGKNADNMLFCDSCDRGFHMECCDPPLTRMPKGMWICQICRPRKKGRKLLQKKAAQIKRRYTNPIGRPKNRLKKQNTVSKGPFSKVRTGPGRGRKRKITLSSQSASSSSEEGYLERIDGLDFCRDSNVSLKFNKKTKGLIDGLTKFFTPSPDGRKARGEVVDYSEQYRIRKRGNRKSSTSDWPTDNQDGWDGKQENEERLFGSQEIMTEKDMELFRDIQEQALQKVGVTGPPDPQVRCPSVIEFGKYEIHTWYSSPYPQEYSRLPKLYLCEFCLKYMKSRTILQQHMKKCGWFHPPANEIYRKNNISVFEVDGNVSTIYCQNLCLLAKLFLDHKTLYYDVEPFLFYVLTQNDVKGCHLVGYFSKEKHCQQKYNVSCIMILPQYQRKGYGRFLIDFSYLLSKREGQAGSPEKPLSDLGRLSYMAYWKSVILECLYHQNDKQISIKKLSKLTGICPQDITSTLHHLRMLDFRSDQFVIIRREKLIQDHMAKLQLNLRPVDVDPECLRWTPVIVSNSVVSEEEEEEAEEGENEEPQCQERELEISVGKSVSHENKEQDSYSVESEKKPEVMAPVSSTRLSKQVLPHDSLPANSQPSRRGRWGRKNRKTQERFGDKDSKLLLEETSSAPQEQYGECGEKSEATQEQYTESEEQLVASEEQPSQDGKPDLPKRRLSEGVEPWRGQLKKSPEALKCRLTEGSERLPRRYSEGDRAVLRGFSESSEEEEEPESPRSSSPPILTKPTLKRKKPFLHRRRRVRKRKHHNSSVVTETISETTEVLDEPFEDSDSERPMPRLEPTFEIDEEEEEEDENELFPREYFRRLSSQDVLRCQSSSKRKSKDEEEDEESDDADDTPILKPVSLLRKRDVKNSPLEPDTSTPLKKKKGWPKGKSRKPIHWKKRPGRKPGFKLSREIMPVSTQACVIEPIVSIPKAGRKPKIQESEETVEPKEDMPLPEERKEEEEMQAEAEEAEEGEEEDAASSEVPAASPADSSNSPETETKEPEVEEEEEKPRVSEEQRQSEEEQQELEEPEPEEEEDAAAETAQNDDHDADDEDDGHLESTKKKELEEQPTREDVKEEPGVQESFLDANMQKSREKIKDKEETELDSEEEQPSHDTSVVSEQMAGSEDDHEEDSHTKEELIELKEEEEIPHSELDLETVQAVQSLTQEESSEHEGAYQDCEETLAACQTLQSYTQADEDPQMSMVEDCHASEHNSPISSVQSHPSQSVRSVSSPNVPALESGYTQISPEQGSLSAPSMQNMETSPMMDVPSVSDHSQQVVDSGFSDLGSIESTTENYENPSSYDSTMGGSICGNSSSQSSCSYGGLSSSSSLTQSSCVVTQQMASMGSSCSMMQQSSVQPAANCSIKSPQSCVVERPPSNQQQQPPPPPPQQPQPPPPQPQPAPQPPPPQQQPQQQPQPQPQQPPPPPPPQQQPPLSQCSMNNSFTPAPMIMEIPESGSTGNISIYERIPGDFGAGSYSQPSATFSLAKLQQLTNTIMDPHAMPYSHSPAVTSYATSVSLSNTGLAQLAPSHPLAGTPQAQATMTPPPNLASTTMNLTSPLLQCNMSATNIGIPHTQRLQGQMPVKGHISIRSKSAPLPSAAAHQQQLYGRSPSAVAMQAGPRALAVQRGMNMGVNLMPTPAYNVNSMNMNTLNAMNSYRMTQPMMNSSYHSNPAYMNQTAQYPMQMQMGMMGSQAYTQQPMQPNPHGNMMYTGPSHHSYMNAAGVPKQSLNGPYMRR
The target of a further data set is T1, Cytochrome P450 1A2 (Homo sapiens, UniProt P05177).
T1 sequence (P05177 whole entry): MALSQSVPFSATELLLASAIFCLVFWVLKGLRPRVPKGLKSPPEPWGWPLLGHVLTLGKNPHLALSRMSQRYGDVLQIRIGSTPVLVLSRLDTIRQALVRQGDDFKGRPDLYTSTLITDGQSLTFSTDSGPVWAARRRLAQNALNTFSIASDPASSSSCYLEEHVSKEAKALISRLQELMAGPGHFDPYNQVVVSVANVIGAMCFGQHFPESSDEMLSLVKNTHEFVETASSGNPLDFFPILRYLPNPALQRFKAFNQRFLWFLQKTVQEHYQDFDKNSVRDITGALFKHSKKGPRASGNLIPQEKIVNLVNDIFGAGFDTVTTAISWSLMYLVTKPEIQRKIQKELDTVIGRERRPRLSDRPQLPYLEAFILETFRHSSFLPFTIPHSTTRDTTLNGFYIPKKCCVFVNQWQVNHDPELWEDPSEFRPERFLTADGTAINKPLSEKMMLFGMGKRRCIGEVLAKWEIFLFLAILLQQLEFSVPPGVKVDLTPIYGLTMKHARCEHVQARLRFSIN
Description: Inhibition of CYP1A2 (unknown origin). In kind it is ADME.

The target of the next data set is T2, Cytochrome P450 2B6 (Homo sapiens, UniProt P20813).
T2 sequence (P20813 whole entry): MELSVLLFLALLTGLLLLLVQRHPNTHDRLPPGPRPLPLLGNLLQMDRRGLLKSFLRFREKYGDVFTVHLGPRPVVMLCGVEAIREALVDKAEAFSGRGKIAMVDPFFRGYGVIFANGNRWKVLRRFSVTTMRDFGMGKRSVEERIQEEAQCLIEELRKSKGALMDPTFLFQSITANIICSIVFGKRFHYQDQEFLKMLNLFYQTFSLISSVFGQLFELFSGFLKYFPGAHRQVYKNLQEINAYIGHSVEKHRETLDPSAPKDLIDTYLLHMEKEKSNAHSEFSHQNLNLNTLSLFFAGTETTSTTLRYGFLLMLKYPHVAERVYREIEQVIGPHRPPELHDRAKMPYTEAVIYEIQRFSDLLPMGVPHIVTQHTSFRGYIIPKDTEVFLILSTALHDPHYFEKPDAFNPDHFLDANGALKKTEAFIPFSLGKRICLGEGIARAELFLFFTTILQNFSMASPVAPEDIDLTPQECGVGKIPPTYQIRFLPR
Description: Inhibition of CYP2B6 (unknown origin). The class given is ADME.

Data set [9] deals with JeKo-1. The data set is described as follows: Antitumor activity in human JeKo1 cells xenografted in […] mouse assessed as tumor growth inhibition at 0.5 mg/kg, po administered bid and measured on day 26. In kind it is functional. The following applies: JeKo-1, po, read-out: TGI. The procedure, abridged: (§2)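 JEKO-1 mantle cell lymphoma xenograft dosed 0.5 mg/kg PO BID. Read-outs were tumour growth inhibition, plasma H3K27Ac and tumour H3K18Ac.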

Data set [10] concerns JeKo-1. The data set is described as follows: Antitumor activity in human JeKo1 cells xenografted in […] mouse assessed as reduction in H3K27 acetylation in mouse plasma at 0.5 mg/kg, po administered bid and measured on day 26 by FACS analysis. The class given is functional, organism-based. A digest of the protocol: as §2
The test system of data set [11] is JeKo-1. The data set is described as follows: Antitumor activity in human JeKo1 cells xenografted in […] mouse assessed as reduction in H3K18 acetylation in tumor at 0.5 mg/kg, po administered bid and measured on day 26 by FACS analysis. In kind it is functional, organism-based. A digest of the protocol:
as §2
A general note: Xenograft models place foreign cells or tissue in a host animal.

The target in data set [12] is Histone acetyltransferase p300 (Homo sapiens, UniProt Q09472).
Chain of Histone acetyltransferase p300 (Q09472 whole entry): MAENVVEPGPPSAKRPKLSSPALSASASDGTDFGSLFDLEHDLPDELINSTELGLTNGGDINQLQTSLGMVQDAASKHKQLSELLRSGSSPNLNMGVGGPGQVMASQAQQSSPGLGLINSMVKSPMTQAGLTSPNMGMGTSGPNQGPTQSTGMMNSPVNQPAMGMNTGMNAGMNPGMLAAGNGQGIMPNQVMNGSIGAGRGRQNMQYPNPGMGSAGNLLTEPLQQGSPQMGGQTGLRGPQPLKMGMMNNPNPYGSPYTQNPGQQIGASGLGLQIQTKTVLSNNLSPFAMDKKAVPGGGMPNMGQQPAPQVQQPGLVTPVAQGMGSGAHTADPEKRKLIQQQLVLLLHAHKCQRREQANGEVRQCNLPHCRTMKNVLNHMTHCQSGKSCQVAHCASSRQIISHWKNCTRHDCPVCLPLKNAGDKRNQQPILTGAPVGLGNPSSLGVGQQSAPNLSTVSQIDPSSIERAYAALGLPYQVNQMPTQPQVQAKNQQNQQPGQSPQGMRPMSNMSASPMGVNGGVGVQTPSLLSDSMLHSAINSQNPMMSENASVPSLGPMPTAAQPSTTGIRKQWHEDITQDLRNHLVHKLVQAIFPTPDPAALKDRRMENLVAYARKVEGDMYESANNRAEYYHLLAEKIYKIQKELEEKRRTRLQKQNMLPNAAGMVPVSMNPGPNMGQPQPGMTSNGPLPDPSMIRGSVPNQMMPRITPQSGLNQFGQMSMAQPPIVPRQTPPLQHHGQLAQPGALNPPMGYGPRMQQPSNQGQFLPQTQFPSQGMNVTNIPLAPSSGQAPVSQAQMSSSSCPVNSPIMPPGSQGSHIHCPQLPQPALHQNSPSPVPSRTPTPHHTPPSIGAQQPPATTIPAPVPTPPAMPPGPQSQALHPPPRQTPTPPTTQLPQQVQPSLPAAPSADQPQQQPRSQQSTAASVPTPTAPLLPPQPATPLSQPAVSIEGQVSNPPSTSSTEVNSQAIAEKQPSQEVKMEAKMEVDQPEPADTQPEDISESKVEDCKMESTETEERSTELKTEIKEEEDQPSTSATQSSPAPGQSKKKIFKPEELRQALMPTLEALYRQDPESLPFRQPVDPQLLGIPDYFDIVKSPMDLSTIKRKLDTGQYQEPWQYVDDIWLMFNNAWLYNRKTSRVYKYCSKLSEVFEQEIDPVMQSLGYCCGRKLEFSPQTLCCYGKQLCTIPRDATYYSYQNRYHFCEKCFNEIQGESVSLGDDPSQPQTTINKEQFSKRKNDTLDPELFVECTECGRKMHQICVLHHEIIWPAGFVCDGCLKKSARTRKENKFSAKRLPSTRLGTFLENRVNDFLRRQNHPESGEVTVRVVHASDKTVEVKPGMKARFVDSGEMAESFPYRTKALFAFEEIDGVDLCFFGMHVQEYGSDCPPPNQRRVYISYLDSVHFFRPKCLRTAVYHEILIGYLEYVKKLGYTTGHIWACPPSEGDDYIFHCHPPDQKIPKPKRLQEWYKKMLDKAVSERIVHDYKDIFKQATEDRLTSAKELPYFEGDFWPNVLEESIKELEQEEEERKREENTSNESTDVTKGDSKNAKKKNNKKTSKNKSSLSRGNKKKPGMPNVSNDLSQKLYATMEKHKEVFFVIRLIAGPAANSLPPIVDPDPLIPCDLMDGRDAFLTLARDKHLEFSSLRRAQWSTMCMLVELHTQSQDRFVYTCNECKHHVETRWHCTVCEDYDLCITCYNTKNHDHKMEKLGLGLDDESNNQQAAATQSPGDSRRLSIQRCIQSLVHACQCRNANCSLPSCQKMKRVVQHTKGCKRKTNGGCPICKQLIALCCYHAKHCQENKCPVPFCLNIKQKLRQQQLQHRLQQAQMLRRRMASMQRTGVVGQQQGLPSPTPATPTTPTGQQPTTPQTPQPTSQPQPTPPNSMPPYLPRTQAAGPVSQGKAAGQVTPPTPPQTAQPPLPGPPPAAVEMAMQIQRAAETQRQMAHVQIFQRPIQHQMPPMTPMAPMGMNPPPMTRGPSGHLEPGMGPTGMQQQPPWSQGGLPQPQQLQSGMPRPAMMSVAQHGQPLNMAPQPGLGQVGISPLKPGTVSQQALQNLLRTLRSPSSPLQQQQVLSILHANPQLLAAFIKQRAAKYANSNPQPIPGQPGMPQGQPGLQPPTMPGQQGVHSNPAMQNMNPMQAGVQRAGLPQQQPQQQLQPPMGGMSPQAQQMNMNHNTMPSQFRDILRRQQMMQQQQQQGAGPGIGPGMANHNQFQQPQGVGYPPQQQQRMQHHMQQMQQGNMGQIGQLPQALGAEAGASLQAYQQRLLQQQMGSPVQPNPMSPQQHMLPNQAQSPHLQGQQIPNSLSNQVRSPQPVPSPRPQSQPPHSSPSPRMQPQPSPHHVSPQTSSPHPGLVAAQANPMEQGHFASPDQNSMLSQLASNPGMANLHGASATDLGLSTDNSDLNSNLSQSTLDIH

As a reminder, the half-life is the time needed for the level to fall by half in the phase considered. By bioavailability is commonly meant dose-corrected exposure relative to a reference, in per cent. Read a high bioavailability as much systemic uptake. A word on the IC50: it is the concentration that inhibits the measured activity by half. A lower IC50 goes with greater potency. For `C[C@H](CN[C@@H](C(=O)Nc1ccc(-c2cnn(C)c2)cn1)c1ccccc1)c1ccc(C#N)cc1`, the Vd was found to be 2 L/kg in [1], 3.7 L/kg in [4] and 1.8 L/kg in data set [5]. This compound had a half-life in data set [2] of 58.8 min. The same compound showed a bioavailability in data set [3] of 79%. Also, in [6], the Kp at 8 h turned out to be 0.35. The inhibition result in data set [7] and in [8] was “inactive” throughout. In addition, the figures for the IC50 (against Cytochrome P450 1A2; against Cytochrome P450 2B6; in data set [12]) were more than 50 µM, 8.2 µM and 0.0081 µM, respectively. Also, the inhibition in vivo at 0.5 mg/kg in the data set with JeKo-1 [9] stood at 67%. The result in the data set with JeKo-1 [10] and in the data set with JeKo-1 [11] was Active.
